pIC50: −log10 of the molar value. In brackets after ≈: the same amount, converted by molar mass. Activity calls are given as the source filed them. No cut-off for these calls is given here.
Key:
Candida albicans [1] = assay: Antimicrobial activity against Candida albicans ATCC 90028; type: functional, organism-based
In short: (§1)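 Modified CLSI broth microdilution; M. intracellulare by a modified Franzblau method. Samples were serially diluted in 20% DMSO/saline and tested in duplicate. Inocula were set by OD630 in broth. Growth was read before and after incubation at 630 nm, or by fluorescence 544ex/590em for A. fumigatus and M. intracellulare. MIC is the lowest concentration with no detectable growth; MFC/MBC is the lowest concentration giving no growth after 5 µL is subcultured to agar.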

Cryptococcus neoformans [2] = assay: Antimicrobial activity against Cryptococcus neoformans ATCC 90113 at 89 uM; type: functional, organism-based
Cryptococcus neoformans [3] = assay: Antimicrobial activity against Cryptococcus neoformans ATCC 90113
Plasmodium falciparum [4] = assay: Antimalarial activity after 72 hrs against chloroquine-resistant Plasmodium falciparum W2 as LDH activity; type: functional, organism-based; settings: W2, 72 h
In short: (§2)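 D6 or W2 parasitised red cells (2% parasitemia, 2% hematocrit) in RPMI 1640 with 10% human serum and 60 µg/mL amikacin, added to serially diluted samples. Cultures were gassed with 90% N2/5% O2/5% CO2 and held 72 h at 37 °C. Parasite LDH was read with Malstat reagent plus NBT/PES, stopped with 5% acetic acid, at 650 nm.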

[5] = Selectivity index, ratio of IC50 for african green monkey (Cercopithecus aethiops) Vero cells to IC50 for chloroquine-sensitive Plasmodium falciparum D6; type: toxicity, cell-based; settings: read-out: Ratio IC50
In short: (§3)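 Ratio of Vero IC50 (neutral red, 48 h exposure) to P. falciparum IC50 from the 72 h LDH assay on the matching strain (W2 or D6).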

Plasmodium falciparum [6] = assay: Antimalarial activity after 72 hrs against chloroquine-sensitive Plasmodium falciparum D6 as LDH activity; type: functional, organism-based; settings: D6, 72 h; in short: as §2
[7] = Selectivity index, ratio of IC50 for african green monkey (Cercopithecus aethiops) Vero cells to IC50 for chloroquine-resistant Plasmodium falciparum W2; type: toxicity, cell-based; settings: read-out: Ratio IC50; in short: as §3
Vero [8] = assay: Cytotoxicity against african green monkey Vero cells at 17 uM after 48 hrs by neutral red assay; type: cell-based; settings: chlorocebus sabaeus
In short: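 Vero cells seeded at 25,000 cells/well and incubated 24 h. Samples added at a range of concentrations, top concentration 17 µM, then incubated a further 48 h. Viable cells measured by Neutral Red uptake. IC50 taken from dose-response curves; doxorubicin positive control.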

Vero [9] = assay: Cytotoxicity against african green monkey Vero cells after 48 hrs by neutral red assay; type: cell-based; settings: Chlorocebus sabaeus
In short: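 Vero monkey kidney fibroblasts were seeded at 25,000 cells/well and grown 24 h. Samples at graded concentrations were then added for 48 h. Viable cells were counted by neutral red uptake, and IC50 was taken from dose-response curves, with doxorubicin as positive control.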

Candida albicans [10] = assay: Antimicrobial activity against Candida albicans ATCC 90028 at 91 uM; type: functional, organism-based
Cryptococcus neoformans [11] = assay: Antimicrobial activity against Cryptococcus neoformans ATCC 90113; type: functional, organism-based
In short: (§4)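 Broth microdilution following modified CLSI methods; M. intracellulare by a modified Franzblau method. Samples serially diluted in 20% DMSO/saline and plated in duplicate. Inocula set by OD630 of suspensions in incubation broth. Growth read at 630 nm, or fluorescence 544ex/590em for M. intracellulare, before and after incubation. MIC is the lowest concentration with no detectable growth. MFC/MBC comes from subculturing clear wells onto agar.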

Staphylococcus aureus [12] = assay: Antimicrobial activity against methicillin-resistant Staphylococcus aureus ATCC 43300; type: functional, organism-based
In short: as §1, with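 “broth.” for “broth. Growth was read before and after incubation at 630 nm, or by fluorescence 544ex/590em for A. fumigatus and M. intracellulare.”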

Staphylococcus aureus [13] = assay: Antimicrobial activity against methicillin-resistant Staphylococcus aureus ATCC 43300 at 91 uM; type: functional, organism-based
[14] = system: Mycobacterium intracellulare; assay: Antimicrobial activity against Mycobacterium intracellular ATCC 23068; type: functional, organism-based; in short: as §4
Escherichia coli = assay: Antimicrobial activity against Escherichia coli ATCC 35218; type: functional, organism-based; in short: as §1
Pseudomonas aeruginosa = assay: Antimicrobial activity against Pseudomonas aeruginosa ATCC 27853; type: functional, organism-based; in short: as §1
Aspergillus fumigatus = assay: Antimicrobial activity against Aspergillus fumigatus ATCC 90906; type: functional, organism-based; in short: as §1
Plasmodium falciparum [15] = assay: Antimalarial activity after 72 hrs against chloroquine-sensitive Plasmodium falciparum D6 at 8 uM as LDH activity; type: functional, organism-based
Plasmodium falciparum [16] = assay: Antimalarial activity after 72 hrs against chloroquine-resistant Plasmodium falciparum W2 at 8 uM as LDH activity; type: functional, organism-based
Candida albicans [17] = assay: Antimicrobial activity against Candida albicans ATCC 90028 at 89 uM; type: functional, organism-based
Staphylococcus aureus [18] = assay: Antimicrobial activity against methicillin-resistant Staphylococcus aureus ATCC 43300 at 89 uM; type: functional, organism-based
[19] = system: Mycobacterium intracellulare; assay: Antimicrobial activity against Mycobacterium intracellular ATCC 23068 at 89 uM; type: functional, organism-based
Candida albicans [20] = assay: Antimicrobial activity against Candida albicans ATCC 90028 at 87 uM; type: functional, organism-based
Staphylococcus aureus [21] = assay: Antimicrobial activity against methicillin-resistant Staphylococcus aureus ATCC 43300 at 87 uM; type: functional, organism-based
[22] = system: Mycobacterium intracellulare; assay: Antimicrobial activity against Mycobacterium intracellular ATCC 23068 at 87 uM; type: functional, organism-based
Staphylococcus aureus [23] = assay: Antimicrobial activity against methicillin-resistant Staphylococcus aureus ATCC 43300 at 3.0 uM; type: functional, organism-based
Hepatitis C virus [24] = assay: Antiviral activity against HCV at 10 uM; type: functional, Hepacivirus hominis
In short: (§5)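 HCV replicon in Huh-7 cells. Compound tested at 10 µM in triplicate, added immediately after seeding. HCV RNA and rRNA measured as ΔCt values and reported as % inhibition of each.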

Hepatitis C virus [25] = assay: Antiviral activity against HCV in Huh7 cells at 10 uM by replicon assay; type: functional, Hepacivirus hominis, Huh-7; in short: as §5

SMILES | pIC50 (Plasmodium falciparum [4]) | selectivity ratio [5] | pIC50 (Plasmodium falciparum [6]) | selectivity ratio [7] | Activity (Vero [8]) | pIC50 (Cryptococcus neoformans [11]) | pIC50 [14] | MBC [14] [µM] | MIC [14] [µM] | Activity (Escherichia coli) | Activity (Pseudomonas aeruginosa) | Activity (Aspergillus fumigatus) | other results
C[C@@H]1[C@H](O)[C@@H](C)/C=C/C=C/C=C/C=C/C=C/C=C/C=C/[C@H](O[C@@H]2O[C@H](C)[C@@H](O)[C@H](N)[C@@H]2O)C[C@@H]2O[C@](O)(C[C@@H](O)C[C@@H](O)[C@H](O)CC[C@@H](O)C[C@@H](O)CC(=O)O[C@H]1C)C[C@H](O)[C@H]2C(=O)O [AMPHOTERICIN B] |  |  |  |  |  |  |  |  |  |  |  |  | MFC (Candida albicans [1]): 1.35 µM (≈ 1.25 µg/mL); MFC (Cryptococcus neoformans [2]): 1.35 µM (≈ 1.25 µg/mL); MIC (Cryptococcus neoformans [2]): 1.35 µM (≈ 1.25 µg/mL); pIC50 (Cryptococcus neoformans [3]): 6.10
C[C@@H]1CC[C@H]2[C@@H](C)C(=O)O[C@@H]3O[C@@]4(C)CC[C@@H]1[C@]32OO4 [ARTEMISININ] | 8.35 | > 2700 | 8.20 | > 3700 | Non-toxic |  |  |  |  |  |  |  | 
O[C@]12C=C(c3nccc4c3[nH]c3ccccc34)[C@@H]3CCN(CCCC/C=C\CC1)C[C@@]31C[C@@H]3/C=C\CCCCN3[C@H]12 [MANZAMINE A] | 7.70 | 29.4 | 7.77 | 25.2 |  | 5.57 | 6.74 | 2.84 (≈ 1.56 µg/mL) | 0.36 (≈ 0.198 µg/mL) | inactive | inactive | inactive | pIC50 (Vero [9]): 6.30; pIC50 (Candida albicans [1]): 4.79; Activity (Candida albicans [10]): inactive; MFC (Cryptococcus neoformans [11]): 23 µM (≈ 12.6 µg/mL); MIC (Cryptococcus neoformans [11]): 5.7 µM (≈ 3.13 µg/mL); pIC50 (Staphylococcus aureus [12]): 6.74; Activity (Staphylococcus aureus [13]): inactive
Cn1c2ccccc2c2ccnc(C3=C[C@@]4(O)CC/C=C\CCCCN5CCC3[C@]3(C[C@@H]6/C=C\CCCCN6[C@H]34)C5)c21 (some centres undefined) [9N-METHYLMANZAMINE A] |  |  |  |  | Non-toxic |  |  |  |  | inactive | inactive | inactive | Activity (Plasmodium falciparum [15]): inactive; Activity (Plasmodium falciparum [16]): inactive; Activity (Candida albicans [17]): inactive; Activity (Cryptococcus neoformans [2]): inactive; Activity (Staphylococcus aureus [18]): inactive; Activity [19]: inactive
CO[C@]12C=C(c3c4[nH]c5ccccc5c4cc[n+]3C)C3CCN(CCCC/C=C\CC1)C[C@@]31C[C@@H]3/C=C\CCCCN3[C@H]12.O=S(=O)([O-])C(F)(F)F (some centres undefined) |  |  |  |  | Non-toxic | 4.28 |  |  |  | inactive | inactive | inactive | Activity (Plasmodium falciparum [15]): inactive; Activity (Plasmodium falciparum [16]): inactive; Activity (Candida albicans [20]): inactive; MFC (Cryptococcus neoformans [11]): 87 µM; MIC (Cryptococcus neoformans [11]): 87 µM; Activity (Staphylococcus aureus [21]): inactive; Activity [22]: inactive
O=C(O)c1cn(C2CC2)c2cc(N3CCNCC3)c(F)cc2c1=O [CIPROFLOXACIN] |  |  |  |  |  |  | 5.96 | 3 (≈ 0.994 µg/mL) | 1.5 (≈ 0.497 µg/mL) |  |  |  | MIC (Staphylococcus aureus [12]): 1.5 µM (≈ 0.497 µg/mL); Activity (Staphylococcus aureus [23]): inactive
CCN(CC)CCCC(C)Nc1ccnc2cc(Cl)ccc12 (centres undefined) [CHLOROQUINE] |  |  |  |  | Non-toxic |  |  |  |  |  |  |  | 
C[n+]1ccc2c([nH]c3ccccc32)c1C1=C[C@@]2(O)CC/C=C\CCCCN3CCC1[C@]1(C[C@@H]4/C=C\CCCCN4[C@H]12)C3.O=S(=O)([O-])C(F)(F)F (some centres undefined) | 6.00 | > 24 | 6.13 | > 17.5 | Non-toxic | 4.15 | 4.75 | 44.5 | 44.5 | inactive | inactive | inactive | Activity (Candida albicans [17]): inactive; Activity (Cryptococcus neoformans [2]): inactive; pIC50 (Staphylococcus aureus [12]): 4.35; MBC (Staphylococcus aureus [12]): 89 µM; MIC (Staphylococcus aureus [12]): 89 µM; Activity (Hepatitis C virus [24]): 99.87%; Activity (Hepatitis C virus [25]): 100%

From ChEMBL document CHEMBL1155126, “2-N-Methyl modifications and SAR studies of manzamine A” (Bioorg Med Chem, 2008)
